Screening data (PubChem)
This is a sample that favours compounds with a hit; in the whole collection about 1.2% have one here.
FN deposit inh: fibronectin deposition inhibition. AH1F fibroblasts, Alexa488-fibronectin deposition fluorescence, overnight. AID 743247. 350,000 compounds, 0.086% hits. inhibition, % at 12.6 µM;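 active = mean inhibition across replicates of 30% or more, regardless of how many single replicates reach that level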;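 note: positive control wells lacked labelled fibronectin entirely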
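Material: AH1F fibroblasts assembling fluorescent fibronectin matrix; amount: 10000 AH1F cells/well; medium: DMEM, 2% serum; reagent: Alexa488-fibronectin, 24 nM final in well; dosing: single compound dose, delivered by pin transfer; incubation: 1 h adhesion, overnight exposure; detection: fluorescence after three HBSS washes, excitation 485 nm, emission 525 nm; measure: fibronectin deposition inhibition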
Efflux pump mplx: blocks antifungal efflux pumps in multiplex yeast assay | S. cerevisiae Candida pump triplex, Nile Red efflux | 330,000 compounds, 0.44% hits | inhibition, % at 10 µM;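 active = plate passing quality check with inhibition over a set limit, or well fluorescence over plate mean plus 4 SD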;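 note: Nile Red retained in pooled yeast measured as flow cytometry median fluorescence; 0% = buffer negative control and 100% = Enniatin B positive control; higher means more Nile Red kept so more efflux inhibition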
SR-BI uptake up: SR-BI HDL lipid transfer activation. CHO ldlA[mSR-BI] cells, DiI-HDL uptake fluorescence, 3 h; 100 = double the neutral-control signal. activation, % at 12.5 µM. 320,000 compounds, 0.096% hits. AID 504775;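 active = mean replicate activation of at least 60% and every replicate at or above 60%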;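 note: 0% = median plate neutral-control signal and 100% = twice that signal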
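Assay system: CHO ldlA[mSR-BI] cells, LDL receptor-null, SR-BI overexpressing; medium: Ham's F12 with 0.5% BSA, HEPES 25 mM, pH 7.4; also added: DiI-HDL 10 µg/mL; timing: 3 h uptake period with compound, 37 °C; signal: DiI fluorescence, bottom read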
CaV13 ICDI inh: Disruptors of the CACNA1D IQ motif to Ca2+-dependent inactivation inhibitor domain association, primary screening, Förster resonance energy transfer in intact living …. HEK cells, CFP/YFP FRET ICDI-IQ, plate reader, 10 min; percent FRET-ratio fall versus neutral wells. inhibition, % at 12.3 µM. 340,000 compounds, 0.098% hits;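 active = mean replicate inhibition of at least 30% and at least 1% of replicates passing that level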;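 note: 0% = median of the neutral control wells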
SR-BI DiI inh: inhibitors of mouse SR-BI mediated HDL lipid uptake; Q61009; 320,000 compounds, 0.96% hits; ldlA[mSR-BI] CHO cells, DiI-HDL uptake fluorescence, 3 h; inhibition, % at 12.5 µM;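 active = mean replicate inhibition of at least 70% and a set share of replicates each scoring 70 or more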;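 note: 0% = median of neutral control wells and 100% = median of positive control wells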
DiI quencher: quenches DiI-HDL fluorescence, an SR-BI assay artifact; shares compounds with SR-BI DiI inh; cell-free DiI-HDL fluorescence quenching, 30 min; AC50, µM (titrated, usually from 35 µM), without a hit: top-dose activity change, negative = quenching; 470 compounds, 20% hits;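 active = quenching, a falling signal, with AC50 below a set limit tied to the top valid dose, actives reach about 32 µM in these data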
* hit, by the source's call; ? = inconclusive; . = no result shown.

SMILES | FN deposit inh | Efflux pump mplx | SR-BI uptake up | CaV13 ICDI inh | SR-BI DiI inh | DiI quencher
COc1ccc(OC)c(CCNC(=O)c2ccc3c(c2)N(Cc2ccc(F)cc2)CCS3)c1 | . | 0 | -82 | . | 82* | -12%
Cc1ccc(CCNC(=O)C2CCN(C(=O)c3sccc3-n3cccc3)CC2)cc1 | . | 0 | -50 | -6 | 50 | -2%
COC(=O)c1cn(CC(=O)N2CCCCCC2)c2ccccc12 | 0 | 0 | -8 | -4 | 8 | .
CC(C)CN(CC(C)C)C(=O)COn1nnc2ccc(S(=O)(=O)N3CCOCC3)cc21 | -8 | 0 | -70 | -14 | 70* | -5%
COc1cc(OC)cc(C(=O)N[C@H](C(=O)Nc2nc(-c3cc(OC)ccc3OC)cs2)C(C)C)c1 | -6 | 1 | -71 | -6 | ? | -1%
CC(C)NC(=O)Nc1ccc2c(c1)C(=O)N(C)[C@H]1CC[C@H](CC(=O)NCC(F)(F)F)O[C@H]1CO2 | -7 | . | . | . | . | .
